Assay: Toxicity liver stage against HepG2, at 10uM
Assay type: cell-based
Parameters: test concentration 10 uM, cell line HepG2-A16-CD81EGFP
Conditions: human, HepG2-A16-CD81EGFP cells; read-out: INHIBITION
Outline: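 Uninfected HepG2-A16-CD81EGFP cells, 3 × 10^3 per well, 1536-well, plated on prespotted compound at 10 μM final, parasite-free screening media added to match infected plates; puromycin 10 μM positive, DMSO 0.5% negative; run in parallel with 48 h PbLuc assay at 37 °C, 5% CO2; viability by CellTiter-Glo luminescence, normalized to controls.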

| SMILES | cytotoxicity at 10 µM [%] |
| --- | --- |
| CN1CCOC[C@H]1c1nc(-c2cccc(F)c2)c[nH]1 | -3.68 |
| Cc1cc2nc(CO[C@H]3CN(C(=O)C4CC4)C[C@H]3F)[nH]c2cc1C | -43.4 |
| CN1C[C@H](O)[C@]2(CCN(C(=O)COc3ccccc3)C2)S1(=O)=O | 1.32 |
| Cc1cc(CNC(=O)c2ccno2)c(C)o1 | -6.39 |
| O=c1cc(Cn2ccnc2)nc2n1CCCN(Cc1ccco1)C2 | 7.77 |
| Cc1ccccc1C(=O)N1CCCn2cnc(CN3CCCC3=O)c2C1 | 10.2 |
| O=C(COc1coc(CN2CCCCC2)cc1=O)NCc1ccccc1 | -7.25 |
| COCC1CC2(CCN(C(=O)c3cccc(C)c3)CC2)CO1 (stereo not given) | -5.15 |
| O=C(c1ccc(F)c(F)c1)N1CCN2CCCC2C1 (stereo not given) | -7.09 |
| CCOc1cc(C(=O)N2CCN(CC)CC2)cc2occc12 | 4.37 |
| Oc1ccccc1-c1n[nH]c(C2CC2)n1 | 5.84 |
| Cc1ccnc(C2COCCN2C)n1 (stereo not given) | 3.59 |
| CC(=O)N1CCC(Cc2ccc(-c3ccnn3C)nc2)CC1 | 2.74 |
| CC(C)C(=O)N1CCCc2c(cnn2-c2ccccc2)C1 | 11 |
| CNC(=O)C1(CCCc2ccccn2)CCN1Cc1coc(C)n1 (stereo not given) | 19.7 |
| Cc1cc(C2CCN(S(=O)(=O)N(C)C)CC2)ccn1 | -13 |
| CCCn1cc(C(=O)N2CCCC2(C)c2nc(C)cc(N)n2)cn1 (stereo not given) | -1.13 |
| Cc1cnc(-c2nc(O)c3c(n2)CN(C(=O)C2CCCO2)CC3)cn1 (stereo not given) | -0.661 |
| Cn1cc(CN2CCCC(c3nccnc3-c3cccc(F)c3)C2)cn1 (stereo not given) | 0.954 |
| O=C(Cc1cccc(F)c1)N1CCCCC1c1ccn2ccnc2n1 (stereo not given) | -0.619 |
| Cc1cccc(CN2CCCC3(Cc4ccccc4CNC3=O)C2)n1 (stereo not given) | 5.37 |
| CC(C)(C)NCC(=O)N1CCCC(n2ccnc2)C1 (stereo not given) | 0.462 |
| CCOCc1ccc(NCc2cnc(N3CCN(C)CC3)nc2)cc1 | 12.1 |

| SMILES | cytotoxicity at 10 µM [%] |
| --- | --- |
| O=C(CN1C(=O)CCCc2sccc21)NC1CCc2nccn2C1 (stereo not given) | 9.29 |
| Cc1cccc(COc2ccc(C(C)NS(N)(=O)=O)cc2)c1 (stereo not given) | -6.96 |
| CSc1ncccc1C(=O)Nc1ccc(Cn2ccccc2=O)cc1 | 2.77 |
| COc1cc(CNC(=O)COC2CCCC2)ccc1O | -7.2 |
| CCOCCN(C)C(c1cccnc1)c1ccc(F)cc1F (stereo not given) | 5.64 |
| COC(=O)N(C)CCCC(=O)Nc1[nH]nc(-c2ccncc2)c1C | -0.946 |
| Cn1ccc(C(=O)N2CCCC2c2ccc3c(c2)OCCO3)cc1=O (stereo not given) | 12.3 |
| Cc1cnc2c(S(=O)(=O)NC(=O)C(C)OCC3CC3)cccc2c1 (stereo not given) | -1 |
| CC(C)NC(=O)C(C(C)C)n1cnc2cc(F)c(F)cc21 (stereo not given) | 12.5 |
| COC(=O)N1CCC(Nc2ccc(C#N)c(Cl)c2)C1 (stereo not given) | -8.21 |
| CC(C)CC(CNC(=O)c1cccnc1Oc1cccnc1)N(C)C (stereo not given) | 1.44 |
| Cn1nc2c(cc1=O)CN(Cc1nc3ccccc3c(=O)[nH]1)CC2 | -7.64 |
| CCN1CCC(NC(=O)CN2CCCC(NS(C)(=O)=O)C2)CC1 (stereo not given) | 2.94 |
| COCCOCCC(=O)Nc1c(-c2ccc(F)cc2)ncn1C | -3.31 |
| Cc1nccn1-c1cc(CNC(=O)C2CCC(=O)N2)ccn1 (stereo not given) | -1.24 |
| Cc1cnc(C(=O)N2CCCN(Cc3cnn(C(C)C)c3)CC2)cn1 | 1.28 |
| CCc1cc(NC(=O)C2CCCN(C(=O)c3ccncc3)C2)[nH]n1 (stereo not given) | -8.18 |
| COC(=O)Cc1cccc(NC(=O)Cc2cc(C)[nH]n2)c1 | -2.45 |
| Oc1ncccc1-c1nc(-c2cccc(CN3CCOCC3)c2)no1 | -11.8 |
| OCCCN(CCn1cncn1)c1ccccc1 | -4.04 |
| Cc1nnc(CN(Cc2cccc(Br)c2)C2CC2)o1 | 3.94 |
| O=C(Nc1nnn[nH]1)c1ccc(-n2cccc2)c(F)c1 | -1.63 |
| Cc1nn(CN(CC2CCOC2)C2CC2)c(=O)c2ccccc12 (stereo not given) | 4.77 |

| SMILES | cytotoxicity at 10 µM [%] |
| --- | --- |
| Cc1nsc(NCc2ccc(CS(=O)(=O)NC(C)C)cc2)n1 | -2.8 |
| COc1cccc(C2=CCN(CCN3CCOC3=O)CC2)c1 | -7.52 |
| CCc1noc(CN(C)C(=O)C(C)(C)Oc2cccc(Cl)c2)n1 | -3.63 |
| CN1CCN(C(=O)CCc2cc(Br)cs2)CC1 | -5.35 |
| Cc1csc(N(C)C(=O)C(c2c(F)cccc2Cl)N(C)C)n1 (stereo not given) | -44.3 |
| O=S(=O)(CC1CCCCO1)Nc1c(F)cccc1-n1cccn1 (stereo not given) | 3.44 |
| Cc1ccc(NC(=O)NC(C)c2nc[nH]n2)s1 (stereo not given) | -2.18 |
| CCC(C)(NCC(=O)Nc1ccccc1)c1nc(C)cs1 (stereo not given) | -8.66 |
| O=C(NCCCn1cccn1)N1CCCC1c1ccncc1 (stereo not given) | 21.5 |
| Cc1nnc(NCC2(c3ccccc3)CC2)c(C#N)c1C | 3.51 |
| CC(CNC(=O)Nc1ccc(N(C)C)nc1)Cn1cccn1 (stereo not given) | 6.95 |
| CS(=O)(=O)CCNC(=O)C1(c2cccc(Cl)c2)CCCCC1 | 8.68 |
| CS(=O)(=O)NCC1CCCN(C(=O)Nc2ccccc2Cl)C1 (stereo not given) | -9.73 |
| Cc1cc(C)n(CC2CCCN2C(=O)c2ccc3c(c2)nnn3C)n1 (stereo not given) | -17.3 |
| CCc1cnc(N2CC3(CCN(S(=O)(=O)C4CC4)C3)C2)nc1 | -109 |
| CN1CCN(Cc2cnc3n2CCN(C(=O)c2cscn2)C3)CC1 | -78.2 |
| Cn1cc(-c2nnn3c2COC(CNCc2nccs2)C3)cn1 (stereo not given) | -4.89 |
| CN(C)CCn1ccnc1C1CCN(C(=O)CCC(F)(F)F)CC1 | -0.734 |
| COc1ccccc1-c1ncc(CN2CCCC[C@H](N(C)C)C2)s1 | -5.23 |
| OCC1(O)CCCN(Cc2noc(-c3ccccc3)n2)C1 (stereo not given) | -4.76 |
| Cc1cccc(-n2nc(CC(C)C)nc2[C@H](C)O)c1 | 5.54 |
| COC(=O)c1cc(OCC2CCC2)cc(C(=O)N[C@H](C)C(N)=O)c1 | 16.6 |
| O=c1[nH]c(-c2ccccc2)nc2c1CCN(S(=O)(=O)N1CCCC1)C2 | 3.86 |

| SMILES | cytotoxicity at 10 µM [%] |
| --- | --- |
| Cc1cc(C2CCC2)nc(NCC(C)(C)N2CCOCC2)n1 | 11.5 |
| CN(C)[C@H]1CCN(c2nc(C(C)(C)C)nc3c2cnn3C)C1 | -6.12 |
| CSCc1noc(-c2ccc(C)c(N3CCNC3=O)c2)n1 | -8.77 |
| CCN(C)C(=O)CN1CCC(c2cc(N3CCOCC3)nc(C)n2)CC1 | -2.02 |
| COc1ccccc1-c1ccc(NCc2cn3c(n2)SCC3)nn1 | 8.62 |
| CC(C)c1nnc(NCc2cc3n(n2)CCN(C2CCCCC2)C3)s1 | -4.63 |
| COc1ccc(/C=C/CN2CCN(c3nccnc3C)CC2)cc1 | -8.47 |
| CCCc1nc(C(=O)N2CCn3nc(C(=O)OC)cc3C2)cs1 | 8.87 |
| CCN1CCN(C(C)(C)CNc2nc(C)cc(C3CCC3)n2)CC1 | 1.47 |
| O=C1NC[C@@]2(C(=O)O)CN(Cc3cccc(OC4CCCC4)c3)C[C@@H]12 | -2.34 |
| O=C(CCCc1cn[nH]c1)N1CCOCC(O)C1 (stereo not given) | -23 |
| CC1CN(CC(=O)Nc2ccncc2)CCN1Cc1nccn1C (stereo not given) | -13.7 |
| CCC(C)C(=O)NS(=O)(=O)c1ccc(C#N)cc1C(F)(F)F (stereo not given) | -5.25 |
| CC1COCCN1Cc1nc(-c2cccc(C(F)(F)F)c2)no1 (stereo not given) | -13.9 |
| c1ccc(-c2nnc(CN3CCCC(Cn4cncn4)C3)o2)cc1 (stereo not given) | -7.51 |
| CCC1c2ccsc2CCN1C(=O)NCc1cccnc1OC (stereo not given) | -2.28 |
| CCCc1noc(CN2CCN(CCO)CC2)n1 | -12.1 |
| Cc1ccc(NC2CCN(C(=O)c3c(C)oc(C)c3C)CC2)nn1 | -2.4 |
| COc1ccc(C(CNC(=O)Nc2cc(C)nn2C)N(C)C)cc1 (stereo not given) | 3.31 |
| CC1CCCN(C(=O)NCCCn2cncn2)C1 (stereo not given) | -3.98 |
| CC(C)Oc1ncccc1CNC(=O)N1CCSCC1 | -11.8 |
| O=C(Cc1ccc2c(c1)CCO2)N1CCN(c2nccs2)CC1 | -10.7 |
| CCn1ncc2c1CCCC2NCc1cc(C)ccc1OC (stereo not given) | 1.8 |

| SMILES | cytotoxicity at 10 µM [%] |
| --- | --- |
| Cc1cnc(CN(C)C2CCN(CC(=O)Nc3nccs3)C2)o1 (stereo not given) | -1.49 |
| CCc1n[nH]c(C2CN(Cc3nnc(C4CCC4)o3)CCO2)n1 (stereo not given) | -6.28 |
| COCCc1noc(CN(C)C2CCCN(c3cccnn3)C2)n1 (stereo not given) | -8.64 |
| COc1ncccc1NC(=O)C1CC1 | -19.2 |
| Cn1cnc2c1CCN(CCOc1ccc(C#N)cc1)C2 | -9.47 |
| Cc1cccc(-c2noc(CN3CCCCC3Cn3cncn3)n2)c1 (stereo not given) | -4.32 |
| CC(Cc1cccs1)NC(=O)CCn1cccn1 (stereo not given) | -14.7 |
| CCc1n[nH]c(C2CN(CCCS(C)(=O)=O)CCO2)n1 (stereo not given) | -3.48 |
| Clc1ccc(OCCNCCn2cccn2)cc1 | -14.4 |
| O=C(CCN1CCCC1c1cccc(F)c1)N1CCc2sccc2C1 (stereo not given) | -10.7 |
| CC1CCN(Cn2nc(-c3ccc(F)cc3)oc2=O)CC1 | -2.55 |
| Cc1cc(CN2CCN(CCOc3cccc(C#N)c3)CC2)no1 | -11.6 |
| O=C(NCCN1CCc2ccccc2C1)c1scnc1Cl | -4.84 |
| O=C(c1ccc(Br)o1)N1CCCCC1Cn1cccn1 (stereo not given) | -5.31 |
| CCOCC(O)CN1CCN(C(=O)Cc2ccc3c(c2)CCO3)CC1 (stereo not given) | -18.5 |
| O=C(NCc1cc[nH]n1)N(CCCO)C1CCc2ccccc21 (stereo not given) | -3.27 |
| Cc1nc(-c2ccccc2)n(CC(=O)N(C(C)C)C(C)C)n1 | -4.57 |
| CNS(=O)(=O)c1cccc(CNc2ccc(C(F)(F)F)nn2)c1 | -11.4 |
| CNC(=O)c1cc2c(nc1N(C)C)CCN(S(=O)(=O)C1CC1)CC2 | 0.118 |
| NC(=O)COc1ccc(CNCc2ccc(F)cc2)cc1 | -2.05 |
| CCN1CCC2(CC1)CC(COC)N(Cc1csc(C)n1)C2 (stereo not given) | 6.68 |
| C=c1ncsc1=C1NN=C(C2CCCN2C(=O)c2ccn(CC)n2)O1 (stereo not given) | -7.82 |
| O=C(CSc1ccncc1)N1C[C@@H]2CC[C@H]1CN(Cc1cccnc1)C2 | 4.66 |
